As usually defined, the viability is a read-out of living cells in per cent, often relative to untreated cells. In general, inhibition refers to the change of the read-out against control, counted positive when it falls.

From PubChem BioAssay come the findings set out here.

Structures are written as SMILES. The source made the active and inactive calls. Unless noted, no stated cut-off is given here; in the data, active means inhibition above about 30%; inactive means the rest.

Test [1] in a line: HUVEC growth inhibition – cell-based, human, primary screen (AID 575;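 active means viability at or below 30% in both replicate assays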;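 further: 100% = median of untreated cell wells with 0.1% DMSO on each plate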). Particulars: HUVEC proliferation, CellTiter-Glo luminescence, 72 h; at 10 µM; stronger effect = lower value. The method in brief: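 System – primary HUVEC, no more than 12 passages · Medium – Low-serum (2% FBS) EBM, supplemented · Times – 72 h exposure, 37 °C, 5% CO2, 30 min RT equilibration · Measured by – luminescent ATP assay · Read-out – % viability relative to median vehicle-well signal on each plate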
In general terms: ATP-based viability assays read luminescence as a measure of living cells.

Test [2] can be described thus: growth inhibitors of H69AR lung tumor, primary screen, human, duplicate replicates (AID 580;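 active means viability at or under a set limit in both replicates, limit being median viability minus 3 SD, cut at about 48% in these data, passing the limit was not always enough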;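 further: 100% = mean luminescence of untreated wells and 0% = no signal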). As to conditions: H69AR lung tumor cells viability, ATP luminescence, 72 h; at 10 µM; stronger effect = lower value.
Test [3] is described as follows: reversal of MRP1-mediated doxorubicin resistance, pilot screen, H69AR cells, doxorubicin co-treatment (AID 601;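 active means viability loss from added drug above about 55%, and viability with drug at most 40%, in both replicates, limit read from the data, passing the limit was not always enough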). Particulars: CellTiter-Glo, 72 h, at 10 µM; for differential viability (reversal): stronger effect = higher value.
The nature of test [4]: 384-well plate pilot, post-Golgi transport modulator project, inhibition of yeast transport mutant growth (AID 636; in the data active means inhibition above about 31%). Particulars: absorbance 615 nm, about 18 h, stronger effect = higher value.
The nature of test [5]: growth suppression of yeast trafficking mutant, preliminary HTS, modulators of trafficking downstream of Golgi apparatus project, 1536-format plate, OD 615 nm (AID 637). As to conditions: yeast transport mutant growth, absorbance 615 nm, 18 h; stronger effect = higher value.
[6] abbreviates: H69AR cells + 2 uM doxorubicin, measured here: viability with 2 uM doxorubicin, stronger effect = lower value.
Setting [7] is: H69AR cells, compound alone cytotoxicity.

For the molecule `COc1ccc(-c2noc(C3CCCN(C(=O)CCc4ccccc4)C3)n2)cc1` (stereo not given), the viability is 68.3% (inactive) in test [1], 84.3% (inactive) in test [2], 90% in test [3] (setting [6]) and 84.3% in test [3] (setting [7]). Besides, the differential viability (reversal) in test [3] (H69AR cells + 2 uM doxorubicin) was -5.7% (inactive). The inhibition in test [4] was -1.97% (inactive); in test [5], 11.1% (inactive).
On to `Cn1c(-c2ccc(F)cc2)cnc1NCc1ccccc1`, for which the viability in test [1] is 108% (inactive); in test [2] it was 66.2% (inactive); in test [3] (setting [6]), 81.6%; in test [3] (setting [7]) it was 66.2%. The differential viability (reversal) in test [3] (H69AR cells + 2 uM doxorubicin) was -15.4% (inactive). In addition, the inhibition was -3.03% (inactive) in test [4] and 4.6% (inactive) in test [5].
For the molecule `Cc1nn(Cc2ccccc2Cl)c(C)c1NC(=O)C1C2CCC(O2)C1C(=O)O` (stereo not given), the viability was 93.8% (inactive) in test [1], 90.9% (inactive) in test [2], 87.8% in test [3] (setting [6]) and 90.9% in test [3] (setting [7]). Besides, in test [3] (H69AR cells + 2 uM doxorubicin), the differential viability (reversal) was 3.11% (inactive). Also, the results for the inhibition in test [4] and in test [5] were -1.97% (inactive) and -7.14% (inactive), respectively.
For the molecule `COc1ccc2c(c1)C(=O)N(c1ccccc1OC)C(=O)C2`, the viability is 74.9% (inactive) in test [1], 92.8% (inactive) in test [2], 101% in test [3] (setting [6]) and 92.8% in test [3] (setting [7]). Moreover, the differential viability (reversal) in test [3] (H69AR cells + 2 uM doxorubicin) is -8.61% (inactive). Moreover, the inhibition in test [4] was -3.87% (inactive); in test [5], 0.32% (inactive).
On to `CN(C)S(=O)(=O)n1cnc(-c2ccccc2)c1-c1ccccc1`, for which the viability is 99.8% (inactive) in test [1], 98.3% (inactive) in test [2], 102% in test [3] (setting [6]) and 98.3% in test [3] (setting [7]). Moreover, in test [3] (H69AR cells + 2 uM doxorubicin), the differential viability (reversal) was -3.79% (inactive). The inhibition in test [4] was -1.32% (inactive); in test [5] it was -2.86% (inactive).
For `O=C1CC(c2ccccc2)CC(O)=C1C=NCCCN1CCOCC1` (stereo not given), the viability in test [1] was 100% (inactive); in test [2] it was 100% (inactive); in test [3] (setting [6]), 95%; in test [3] (setting [7]), 100%. In test [3] (H69AR cells + 2 uM doxorubicin), the differential viability (reversal) was 5.34% (inactive). In addition, the inhibition in test [4] was -1.05% (inactive); in test [5], -3.49% (inactive).
With `COc1ccc(OC)c(Nc2ncnc3c2cnn3-c2ccccc2)c1`, the viability in test [1] was 99.3% (inactive); in test [2], 90.5% (inactive); in test [3] (setting [6]), 88.5%; in test [3] (setting [7]), 90.5%. The differential viability (reversal) in test [3] (H69AR cells + 2 uM doxorubicin) is 1.97% (inactive). Moreover, the inhibition in test [4] is -4.67% (inactive); in test [5] it was -5.87% (inactive).
On to `Cc1ccc(C)c(C(=O)CC2(O)C(=O)Nc3ccccc32)c1` (stereo not given), for which the viability in test [1] was 109% (inactive); in test [2], 105% (inactive); in test [3] (setting [6]), 88%; in test [3] (setting [7]), 105%. For the same molecule, the differential viability (reversal) in test [3] (H69AR cells + 2 uM doxorubicin) is 17.1% (inactive). Also, the values for the inhibition in test [4] and in test [5] were -3.6% (inactive) and -7.3% (inactive), respectively.
With `O=C(c1ccc(S(=O)(=O)N2CCOCC2)cc1)N1CCc2ccccc2C1`, the viability in test [1] was 98.1% (inactive); in test [2], 91.1% (inactive); in test [3] (setting [6]) it was 88.2%; in test [3] (setting [7]), 91.1%. Further, in test [3] (H69AR cells + 2 uM doxorubicin), the differential viability (reversal) is 2.92% (inactive). Also, the values for the inhibition in test [4] and in test [5] were -2.37% (inactive) and 9.37% (inactive), respectively.
On to `CCOC(=O)C1CCCN(c2nc3ccccc3nc2C(C#N)C(=O)NCc2ccccc2)C1` (stereo not given), for which the viability is 80.6% (inactive) in test [1], 86.2% (inactive) in test [2], 85.8% in test [3] (setting [6]) and 86.2% in test [3] (setting [7]). Moreover, the differential viability (reversal) in test [3] (H69AR cells + 2 uM doxorubicin) is 0.385% (inactive). Further, the figures for the inhibition in test [4] and in test [5] were -3.95% (inactive) and -1.27% (inactive), respectively.
For `O=C(CSc1nc2c(sc3ccccc32)c(=O)n1Cc1ccco1)NCC1CCCO1` (stereo not given), the viability in test [1] is 78.8% (inactive); in test [2] it was 81.2% (inactive); in test [3] (setting [6]), 85.8%; in test [3] (setting [7]), 81.2%. For the same molecule, the differential viability (reversal) in test [3] (H69AR cells + 2 uM doxorubicin) was -4.63% (inactive). Besides, the inhibition in test [4] was -1.17% (inactive); in test [5], 5.71% (inactive).
With `COc1ccc(NC(=O)COc2ccccc2)c(OC)c1`, the viability in test [1] is 111% (inactive); in test [2], 104% (inactive); in test [3] (setting [6]), 81%; in test [3] (setting [7]), 104%. For the same molecule, the differential viability (reversal) in test [3] (H69AR cells + 2 uM doxorubicin) was 23.1% (inactive). In addition, the inhibition in test [4] is -5.6% (inactive); in test [5], 0.16% (inactive).
`CCc1ccc2[nH]c(=O)c(C(c3nnnn3CC3CCCO3)N3CCCc4ccccc43)cc2c1` (stereo not given): the viability was 88.5% (inactive) in test [1], 91.8% (inactive) in test [2], 98.2% in test [3] (setting [6]) and 91.8% in test [3] (setting [7]). The differential viability (reversal) in test [3] (H69AR cells + 2 uM doxorubicin) was -6.4% (inactive). Besides, the inhibition in test [4] is -7.2% (inactive); in test [5], -1.9% (inactive).
Consider `O=C(CSc1nc(C2CCCCC2)n(-c2ccccc2)n1)NCCN1C(=O)CSC1=O`, for which the viability in test [1] is 103% (inactive); in test [2], 98.8% (inactive); in test [3] (setting [6]), 103%; in test [3] (setting [7]) it was 98.8%. For the same molecule, the differential viability (reversal) in test [3] (H69AR cells + 2 uM doxorubicin) is -4.29% (inactive). For the same molecule, the inhibition in test [4] is -5.84% (inactive); in test [5], 1.27% (inactive).
As for `CC1CCN(C(=O)c2ccc(C(=O)N3CCC(C)CC3)cc2)CC1`, the viability was 87.3% (inactive) in test [1], 101% (inactive) in test [2], 95.4% in test [3] (setting [6]) and 101% in test [3] (setting [7]). Also, the differential viability (reversal) in test [3] (H69AR cells + 2 uM doxorubicin) is 5.22% (inactive). The inhibition was -0.66% (inactive) in test [4] and 0.48% (inactive) in test [5].
`CC1(C)NC(=O)N(CCCOc2ccc(Br)cc2Cl)C1=O`: the viability is 86% (inactive) in test [1], 89.7% (inactive) in test [2], 74.3% in test [3] (setting [6]) and 89.7% in test [3] (setting [7]). The differential viability (reversal) in test [3] (H69AR cells + 2 uM doxorubicin) was 15.5% (inactive). The inhibition is -3.82% (inactive) in test [4] and 4.29% (inactive) in test [5].
Take `Cc1c(NC(=O)C2CCCNC2=O)c(=O)n(-c2ccccc2)n1C` (stereo not given): the viability was 107% (inactive) in test [1], 107% (inactive) in test [2], 107% in test [3] (setting [6]) and 107% in test [3] (setting [7]). Further, in test [3] (H69AR cells + 2 uM doxorubicin), the differential viability (reversal) is -0.405% (inactive). In addition, the results for the inhibition in test [4] and in test [5] were -2.24% (inactive) and 3.33% (inactive), respectively.
Consider `Cc1ccc(C2C(C#N)=C(N)Oc3cc4c(cc32)OCO4)cc1` (stereo not given), for which the viability in test [1] was 48.4% (inactive); in test [2] it was 10.2% (active); in test [3] (setting [6]) it was 54.4%; in test [3] (setting [7]), 10.2%. In addition, the differential viability (reversal) in test [3] (H69AR cells + 2 uM doxorubicin) was -44.2% (inactive). Further, the inhibition was -4.42% (inactive) in test [4] and 1.27% (inactive) in test [5].
Take `Cc1cc(NC(=O)COc2ncnc3sc(C)c(C)c23)no1`: the viability was 97.6% (inactive) in test [1], 89.8% (inactive) in test [2], 86.7% in test [3] (setting [6]) and 89.8% in test [3] (setting [7]). Also, the differential viability (reversal) in test [3] (H69AR cells + 2 uM doxorubicin) was 3.08% (inactive). In addition, the inhibition in test [4] is -3.77% (inactive); in test [5], 5.56% (inactive).
Regarding `O=C(Nc1nccs1)c1cccc(NC(=O)C2CC2)c1`, the viability was 103% (inactive) in test [1], 87.5% (inactive) in test [2], 79.1% in test [3] (setting [6]) and 87.5% in test [3] (setting [7]). Also, the differential viability (reversal) in test [3] (H69AR cells + 2 uM doxorubicin) is 8.43% (inactive). Further, the values for the inhibition in test [4] and in test [5] were -6.13% (inactive) and -0.48% (inactive), respectively.
